Series [1] deals with T1, Prostaglandin G/H synthase 1 (Ovis aries, UniProt P05979).
T1 sequence (P05979 whole entry): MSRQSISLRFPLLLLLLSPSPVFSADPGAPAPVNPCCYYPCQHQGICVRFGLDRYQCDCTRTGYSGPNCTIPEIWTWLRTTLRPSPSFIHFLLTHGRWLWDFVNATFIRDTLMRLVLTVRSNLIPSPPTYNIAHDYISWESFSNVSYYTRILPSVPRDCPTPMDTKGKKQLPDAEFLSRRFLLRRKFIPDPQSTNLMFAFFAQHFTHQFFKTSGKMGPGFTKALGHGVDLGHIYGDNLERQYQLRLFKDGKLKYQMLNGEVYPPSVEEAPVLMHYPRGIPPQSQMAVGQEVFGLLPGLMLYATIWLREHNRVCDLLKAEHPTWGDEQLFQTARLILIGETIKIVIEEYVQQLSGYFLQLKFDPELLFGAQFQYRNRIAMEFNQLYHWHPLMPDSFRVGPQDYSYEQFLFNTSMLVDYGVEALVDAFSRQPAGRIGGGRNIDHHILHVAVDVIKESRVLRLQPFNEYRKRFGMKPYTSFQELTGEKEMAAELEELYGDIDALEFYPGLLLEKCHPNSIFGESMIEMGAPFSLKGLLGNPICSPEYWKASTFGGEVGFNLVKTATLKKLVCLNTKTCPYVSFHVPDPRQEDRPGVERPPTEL
In words: Inhibition of ovine COX1 assessed as reduction in Prostaglandin production by enzyme immunoassay. The method in brief: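 Enzyme immunoassay kit with ovine COX-1 (human recombinant COX-2 also supplied). Colour intensity read spectrophotometrically; signal is proportional to PG tracer bound to the well and inversely proportional to free PG in the well. Inhibition calculated against control incubations. IC50 taken from the log concentration vs % inhibition curve.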

The test system of series [2] is Rattus norvegicus. Briefly: Anti-inflammatory activity against carrageenan-induced Wistar albino rat paw edema model assessed as paw edema volume at 20 mg/kg, po pretreated for 30 mins followed by carrageenan-challenge measured immediately by plethysmographic method (reference value: 0.7 ml). Format: functional.
For series [3], the system named is Rattus norvegicus. Briefly: Anti-inflammatory activity against carrageenan-induced Wistar albino rat paw edema model assessed as paw edema volume at 20 mg/kg, po pretreated for 30 mins followed by carrageenan-challenge measured after 3 hrs by plethysmographic method (reference value: 1.14 ml). The series is classed as functional.
The test system of series [4] is Rattus norvegicus. In words: Anti-inflammatory activity against carrageenan-induced Wistar albino rat paw edema model assessed as inhibition of paw edema at 20 mg/kg, po pretreated for 30 mins followed by carrageenan-challenge measured at 1 hr interval for 3 hrs by plethysmographic method relative to control. The series is classed as functional. Summed up: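 Wistar albino rats housed at 25-28 °C, 50–65% relative humidity, 12 h light/dark cycle; five per group. Oral dosing; control group given an equivalent volume of normal saline. Half an hour later, 0.1 ml of 1.0% w/v carrageenan in 0.9% saline injected into the sub-plantar tissue of the hind paw. […] Values taken at 3 h as mean ± SEM; Tukey's test versus control.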

Series [5] relates to Rattus norvegicus. Briefly: Ulcerogenicity in Wistar albino rat assessed as severity index at 60 mg/kg, po measured after 6 hrs. The series is classed as toxicity, organism-based. The following applies: in vivo.

For `COc1ccc(-c2nc3cc(NC(=O)c4cc([N+](=O)[O-])ccc4Cl)ccc3o2)cc1OC`, in series [1], the IC50 stood at 10.2 µM.
Take `COc1ccc(-c2nc3cc(NC(=O)c4ccc(Cl)cc4)ccc3o2)cc1OC`: the IC50 in series [1] was found to be 7.32 µM.
The same measure, in the same setting: then `COc1ccc(-c2nc3cc(NC(=O)c4cccc(Cl)c4)ccc3o2)cc1OC`, with 8.82 µM.
Consider `COc1ccc(-c2nc3cc(NC(=O)c4ccccc4Cl)ccc3o2)cc1OC`, for which, in series [1], the IC50 was found to be 1.02 µM. For the same molecule, the Activity is 0.66 mL in series [2] and 0.74 mL in series [3]. In addition, in series [4], the inhibition in vivo at 20 mg/kg was determined as 84.1%. Besides, the UI in series [5] was found to be 0.8.
Take `COc1ccc(C(=O)Nc2ccc3oc(-c4ccc(OC)c(OC)c4)nc3c2)cc1OC`: the IC50 in series [1] was 8.2 µM.
As to `COc1ccc(-c2nc3cc(NC(=O)c4cccc(C)c4)ccc3o2)cc1OC`, the IC50 in series [1] was determined as 5.21 µM.
Still for that read-out and setting: the same measure for `COc1ccc(-c2nc3cc(NC(=O)c4ccc(O)cc4)ccc3o2)cc1OC`: 58.2 µM.
On to `COc1cc(OC)cc(C(=O)Nc2ccc3oc(-c4ccc(OC)c(OC)c4)nc3c2)c1`, for which the IC50 in series [1] is 6.02 µM. Also, the Activity in series [2] is 0.67 mL; in series [3], 0.81 mL. Besides, the inhibition in vivo at 20 mg/kg in series [4] was determined as 68.2%. Besides, the UI in series [5] was 2.1.
In the same order, the values of `COc1ccc(-c2nc3cc(NC(=O)c4ccc([N+](=O)[O-])cc4Cl)ccc3o2)cc1OC` are 5.15 µM, 0.71 mL, 0.77 mL, 72.7% and 1.
Take `COc1ccc(-c2nc3cc(NC(=O)c4ccc(C)cc4)ccc3o2)cc1OC`: the IC50 in series [1] amounted to 7.84 µM.
With `COc1ccc(-c2nc3cc(NC(=O)c4ccc([N+](=O)[O-])cc4)ccc3o2)cc1OC`, the IC50 in series [1] is 3.23 µM. In addition, the values for the Activity in series [2] and in series [3] were 0.71 mL and 0.8 mL, respectively. Further, the inhibition in vivo at 20 mg/kg in series [4] worked out at 79.5%. The UI in series [5] was 1.8.
For the molecule `COc1ccc(-c2nc3cc(NC(=O)c4ccccc4)ccc3o2)cc1OC`, the IC50 in series [1] stood at 6.2 µM.
`COc1ccc(-c2nc3cc(NC(=O)c4ccccc4Br)ccc3o2)cc1OC`: in series [1], the IC50 is 10.1 µM.
On the same count and under the same terms, then `COc1ccc(-c2nc3cc(NC(=O)c4ccccc4C)ccc3o2)cc1OC`, with 9.21 µM.
In the case of `COc1ccc(-c2nc3cc(NC(=O)c4cccc([N+](=O)[O-])c4)ccc3o2)cc1OC`, the IC50 in series [1] stood at 5.52 µM. Also, the Activity in series [2] is 0.57 mL; in series [3], 0.77 mL. Besides, the inhibition in vivo at 20 mg/kg in series [4] amounted to 54.5%.
Consider `COc1ccc(C(=O)Nc2ccc3oc(-c4ccc(OC)c(OC)c4)nc3c2)cc1`, for which the IC50 in series [1] is 16.3 µM.
As for `CC(C)Cc1ccc(C(C)C(=O)O)cc1` (configuration not stated) [IBUPROFEN], the inhibition in vivo at 20 mg/kg in series [4] was 65.9%. The UI in series [5] amounted to 2.2.

(Values after ChEMBL document CHEMBL4184229, “Synthesis, biological evaluation and docking study of a new series of di-substituted benzoxazole derivatives as selective COX-2 inhibitors and anti-inflammatory agents” (Bioorg Med Chem, 2018).)
